Measured values from ChEMBL document CHEMBL2057084, “Discovery of benzylisothioureas as potent divalent metal transporter 1 (DMT1) inhibitors” (Bioorg Med Chem Lett, 2012).

Experiments:
[1] = Inhibition of human DMT1B-IRE expressed in CHO cells assessed as blockage of ferrous influx after 20 mins by calcein fluorescence quenching method; assay type: cell-based
In short: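 Calcein fluorescence quench assay for DMT1 (conditions detailed in supplementary data); IC50s are the average of at least two independent determinations.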

[2] = molecular target: T1, Natural resistance-associated macrophage protein 1 (Homo sapiens, UniProt P49279); test: Inhibition of NRAMP1 expressed in CHO cells; assay type: cell-based
T1 sequence (P49279 whole entry): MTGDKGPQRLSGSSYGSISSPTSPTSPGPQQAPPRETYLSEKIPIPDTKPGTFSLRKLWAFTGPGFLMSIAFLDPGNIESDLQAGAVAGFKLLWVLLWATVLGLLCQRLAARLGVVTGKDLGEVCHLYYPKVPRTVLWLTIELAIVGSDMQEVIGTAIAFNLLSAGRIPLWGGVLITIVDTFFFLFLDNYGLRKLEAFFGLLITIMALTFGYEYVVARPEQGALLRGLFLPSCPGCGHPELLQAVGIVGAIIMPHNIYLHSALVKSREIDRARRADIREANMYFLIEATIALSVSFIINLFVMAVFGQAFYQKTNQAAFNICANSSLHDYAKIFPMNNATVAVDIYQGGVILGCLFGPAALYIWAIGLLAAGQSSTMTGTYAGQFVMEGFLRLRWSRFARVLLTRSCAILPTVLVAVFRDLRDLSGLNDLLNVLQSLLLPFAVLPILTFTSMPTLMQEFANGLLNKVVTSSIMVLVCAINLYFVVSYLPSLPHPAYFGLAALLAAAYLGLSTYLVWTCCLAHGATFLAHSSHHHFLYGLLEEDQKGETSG

[3] = Apparent permeability across basolateral to apical side in human Caco2 cells; assay type: ADME, cell-based; settings: Caco-2
In short: (§1)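 Caco-2 cell monolayers; apparent permeability measured in both directions (apical→basolateral and basolateral→apical); […].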

[4] = Apparent permeability across apical to basolateral side in human Caco2 cells; assay type: ADME, cell-based; settings: Caco-2; in short: as §1

Structure (SMILES)	IC50 [1]	IC50 [2]	Papp B→A [3]	Papp A→B [4]
N=C(N)SCc1ccccc1C(=O)c1ccc(Cl)cc1CSC(=N)N	2920 nM	> 10000 nM	–	–
Br.N=C(N)SCc1cc(F)ccc1Sc1cc(F)c(F)cc1CSC(=N)N	600 nM	> 10000 nM	0.2 ×10⁻⁶ cm/s	< 0.1 ×10⁻⁶ cm/s
Br.N=C(N)SCc1cc(F)ccc1Oc1cc(F)ccc1CSC(=N)N	840 nM	> 10000 nM	0.4 ×10⁻⁶ cm/s	< 0.1 ×10⁻⁶ cm/s
Br.N=C(N)SCc1cccc2c1C(=O)c1c(CSC(=N)N)cccc1-2	580 nM	> 10000 nM	0.3 ×10⁻⁶ cm/s	0.4 ×10⁻⁶ cm/s
Br.N=C(N)SCc1cccc2c1sc1c(CSC(=N)N)c(Br)ccc12	750 nM	> 10000 nM	0.2 ×10⁻⁶ cm/s	1.3 ×10⁻⁶ cm/s
CN(c1ccccc1CSC(=N)N)c1ccccc1CSC(=N)N	730 nM	> 10000 nM	–	–
N=C(N)SCc1cc(F)ccc1Oc1ccc([N+](=O)[O-])cc1CSC(=N)N	160 nM	> 10000 nM	–	–
Br.COc1ccc(Sc2ccc(F)cc2CSC(=N)N)c(CSC(=N)N)c1	530 nM	> 10000 nM	2.4 ×10⁻⁶ cm/s	2.4 ×10⁻⁶ cm/s
Br.N=C(N)SCc1ccccc1Sc1cc(F)c(F)cc1CSC(=N)N	320 nM	> 10000 nM	1.4 ×10⁻⁶ cm/s	1.3 ×10⁻⁶ cm/s
Br.N=C(N)SCc1cccc2c1sc1c(CSC(=N)N)cccc12	260 nM	> 10000 nM	< 0.1 ×10⁻⁶ cm/s	< 0.1 ×10⁻⁶ cm/s
N=C(N)SCc1cccc2cc3cccc(CSC(=N)N)c3nc12	290 nM	> 10000 nM	0.5 ×10⁻⁶ cm/s	0.2 ×10⁻⁶ cm/s
Br.N=C(N)SCc1cccc2c1-c1c(CSC(=N)N)cccc1-2	100 nM	> 10000 nM	0.4 ×10⁻⁶ cm/s	< 0.1 ×10⁻⁶ cm/s
Br.N=C(N)SCc1ccccc1C(=O)c1cc([N+](=O)[O-])ccc1CSC(=N)N	370 nM	> 10000 nM	0.7 ×10⁻⁶ cm/s	0.1 ×10⁻⁶ cm/s
N=C(N)SCc1ccccc1C(=O)c1cc(Cl)ccc1CSC(=N)N	5200 nM	> 10000 nM	–	–
Br.N=C(N)SCc1c(F)ccc2c1oc1c(CSC(=N)N)c(F)ccc12	90 nM	> 10000 nM	1 ×10⁻⁶ cm/s	5 ×10⁻⁶ cm/s
N=C(N)SCc1ccccc1Sc1ccc(N)cc1CSC(=N)N	910 nM	> 10000 nM	–	–
Cc1cccc(CSC(=N)N)c1Sc1ccccc1CSC(=N)N	3770 nM	> 10000 nM	–	–
Cc1ccc(CSC(=N)N)c(Sc2ccc(F)cc2CSC(=N)N)c1	1450 nM	> 10000 nM	–	–
Br.N=C(N)SCc1cccc2c1oc1c(CSC(=N)N)cccc12	50 nM	> 10000 nM	0.2 ×10⁻⁶ cm/s	< 0.1 ×10⁻⁶ cm/s
N=C(N)SCc1cccc2c1oc1c(CSC(=N)N)cc(F)cc12	20 nM	> 10000 nM	–	–
N=C(N)SCc1ccccc1C(=O)c1cc(F)ccc1CSC(=N)N	2020 nM	> 10000 nM	–	–
Br.N=C(N)SCc1cc(F)ccc1Oc1cc(Cl)ccc1CSC(=N)N	340 nM	> 10000 nM	0.9 ×10⁻⁶ cm/s	0.2 ×10⁻⁶ cm/s
N=C(N)SCc1ccccc1Oc1ccc(Cl)cc1CSC(=N)N	1130 nM	> 10000 nM	–	–

Structure (SMILES)	IC50 [1]	IC50 [2]	Papp B→A [3]	Papp A→B [4]
Br.N=C(N)SCc1cc(F)ccc1Sc1ccc(C(F)(F)F)cc1CSC(=N)N	690 nM	> 10000 nM	3.8 ×10⁻⁶ cm/s	0.1 ×10⁻⁶ cm/s
N=C(N)SCc1cccc2c1Oc1c(CSC(=N)N)cccc1S2	150 nM	> 10000 nM	–	–
Br.CS(=O)(=O)c1ccc(Sc2ccc(F)cc2CSC(=N)N)c(CSC(=N)N)c1	290 nM	> 10000 nM	0.1 ×10⁻⁶ cm/s	< 0.1 ×10⁻⁶ cm/s
N=C(N)SCc1cc(F)ccc1Sc1c(CSC(=N)N)cccc1[N+](=O)[O-]	4150 nM	> 10000 nM	–	–
COc1ccc(Sc2ccccc2CSC(=N)N)c(CSC(=N)N)c1	1440 nM	> 10000 nM	–	–
N=C(N)SCc1ccccc1C(=O)c1ccc(F)cc1CSC(=N)N	580 nM	> 10000 nM	–	–
Br.N=C(N)SCc1c(Br)ccc2c1sc1c(CSC(=N)N)c(Br)ccc12	860 nM	> 10000 nM	2 ×10⁻⁶ cm/s	4 ×10⁻⁶ cm/s
Br.CN(C)S(=O)(=O)c1ccc(Sc2ccc(F)cc2CSC(=N)N)c(CSC(=N)N)c1	950 nM	> 10000 nM	0.1 ×10⁻⁶ cm/s	< 0.1 ×10⁻⁶ cm/s
Br.N=C(N)SCc1cc(F)ccc1Sc1ccc(F)cc1CSC(=N)N	150 nM	> 10000 nM	0.4 ×10⁻⁶ cm/s	0.4 ×10⁻⁶ cm/s
Br.N=C(N)SCc1c(Br)ccc2c1oc1c(CSC(=N)N)c(Br)ccc12	110 nM	> 10000 nM	0.1 ×10⁻⁶ cm/s	0.2 ×10⁻⁶ cm/s
Br.N=C(N)SCc1cc(F)ccc1Oc1ccc(F)cc1CSC(=N)N	320 nM	> 10000 nM	0.2 ×10⁻⁶ cm/s	< 0.1 ×10⁻⁶ cm/s
Br.N=C(N)SCc1c(Cl)ccc2c1oc1c(CSC(=N)N)c(Cl)ccc12	270 nM	> 10000 nM	0.4 ×10⁻⁶ cm/s	< 0.1 ×10⁻⁶ cm/s
N=C(N)SCc1cccc2c1-c1c(CSC(=N)N)cccc1C2=O	> 15000 nM	> 10000 nM	–	–
Br.Cc1ccc(Sc2ccccc2CSC(=N)N)c(CSC(=N)N)c1	490 nM	> 10000 nM	1.4 ×10⁻⁶ cm/s	1.5 ×10⁻⁶ cm/s
Br.N=C(N)SCc1cc(F)cc2c1sc1c(CSC(=N)N)cc(Cl)cc12	40 nM	> 10000 nM	0.2 ×10⁻⁶ cm/s	0.5 ×10⁻⁶ cm/s
N=C(N)SCc1cc(Cl)ccc1Sc1ccc(Cl)cc1CSC(=N)N	3020 nM	> 10000 nM	–	–
Br.N=C(N)SCc1ccccc1Sc1ccc(F)cc1CSC(=N)N	150 nM	> 10000 nM	0.2 ×10⁻⁶ cm/s	0.3 ×10⁻⁶ cm/s
N=C(N)SCc1ccccc1Oc1cc(Cl)ccc1CSC(=N)N	15000 nM	> 10000 nM	–	–
Br.N=C(N)SCc1ccccc1Sc1cc(F)ccc1CSC(=N)N	510 nM	> 10000 nM	0.2 ×10⁻⁶ cm/s	0.3 ×10⁻⁶ cm/s
N=C(N)SCc1cccc2c1sc1c(CSC(=N)N)cc(F)cc12	90 nM	> 10000 nM	–	–
N=C(N)SCc1cccc2sc3cccc(CSC(=N)N)c3c12	5040 nM	> 10000 nM	–	–
Cc1cc(C)c(CSC(=N)N)c(C)c1CSC(=N)N	290 nM	–	1.2 ×10⁻⁶ cm/s	0.9 ×10⁻⁶ cm/s
N=C(N)SCc1cc(Cl)ccc1Oc1ccc([N+](=O)[O-])cc1CSC(=N)N	2890 nM	> 10000 nM	–	–
